In experiment [1] the test system is K562. Description: Cytotoxicity against human K562 cells assessed as cell viability after 72 hrs by CCK8 assay. Format: functional, cell-based. Particulars: K562, 72 h. In a few lines:
(§1)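 Cells grown in RPMI or DMEM with 10% FBS and 1% penicillin/streptomycin at 37 °C, 5% CO2. Seeded at 400-800 cells/well in 384-well plates, treated with a range of compound concentrations or solvent control for 72 h. CCK8 reagent added, absorbance read at 450 nm; IC50 from dose-response curves. Taxol positive control.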
Background: Tetrazolium dyes change colour on reduction, which living cells bring about.

For experiment [2], the system named is MOLT-4. Description: Cytotoxicity against human MOLT4 cells assessed as cell viability after 72 hrs by CCK8 assay. It counts as functional, cell-based. Particulars: MOLT-4, 72 h. In a few lines: as §1
Experiment [3] can be described thus: Cytotoxicity against human U937 cells assessed as cell viability after 72 hrs by CCK8 assay. Particulars: U-937, 72 h. Format: functional, cell-based. In a few lines: as §1
The subject of experiment [4] is HeLa. Description: Cytotoxicity against human HeLa cells assessed as cell viability after 72 hrs by CCK8 assay. It counts as functional, cell-based. In a few lines:
as §1

For experiment [5], the system named is DU-145. As to the kind of experiment: Cytotoxicity against human DU145 cells assessed as cell viability after 72 hrs by CCK8 assay. Format: functional, cell-based. Particulars: DU-145, 72 h. In a few lines:
as §1

Experiment [6] concerns NCI-H1975. Description: Cytotoxicity against human NCI-H1975 cells assessed as cell viability after 72 hrs by CCK8 assay. Particulars: NCI-H1975, 72 h. Format: functional, cell-based. In a few lines: as §1
Experiment [7] in a line: Cytotoxicity against human HL60 cells assessed as cell viability after 72 hrs by CCK8 assay. To be noted: HL-60, 72 h. Format: functional, cell-based. In a few lines:
as §1

For experiment [8], the system named is HEK-293T. As to the kind of experiment: Cytotoxicity against human 293T cells after 44 hrs by MTT assay. Format: cell-based. In a few lines: (§2)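 Cells cultured in 88% DMEM, 12% FBS, 100 units/mL penicillin and streptomycin. Seeded at 2 × 10^5 cells/mL, 24 h at 37 °C in 5% CO2, then medium replaced with compound in growth medium at 80, 40, 20, 10 and 5 concentrations for 44 h. MTT (5 mg/mL) added for a further 4 h; absorbance at 490 nm. Untreated cells as negative control, Taxol positive control.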

The nature of experiment [9]: Cytotoxicity against human LX2 cells after 44 hrs by MTT assay. It counts as cell-based. To be noted: LX-2, 44 h. In a few lines: as §2
Experiment [10] addresses T1, Prostaglandin G/H synthase 1 (Ovis aries, UniProt P05979).
T1 sequence (P05979 whole entry): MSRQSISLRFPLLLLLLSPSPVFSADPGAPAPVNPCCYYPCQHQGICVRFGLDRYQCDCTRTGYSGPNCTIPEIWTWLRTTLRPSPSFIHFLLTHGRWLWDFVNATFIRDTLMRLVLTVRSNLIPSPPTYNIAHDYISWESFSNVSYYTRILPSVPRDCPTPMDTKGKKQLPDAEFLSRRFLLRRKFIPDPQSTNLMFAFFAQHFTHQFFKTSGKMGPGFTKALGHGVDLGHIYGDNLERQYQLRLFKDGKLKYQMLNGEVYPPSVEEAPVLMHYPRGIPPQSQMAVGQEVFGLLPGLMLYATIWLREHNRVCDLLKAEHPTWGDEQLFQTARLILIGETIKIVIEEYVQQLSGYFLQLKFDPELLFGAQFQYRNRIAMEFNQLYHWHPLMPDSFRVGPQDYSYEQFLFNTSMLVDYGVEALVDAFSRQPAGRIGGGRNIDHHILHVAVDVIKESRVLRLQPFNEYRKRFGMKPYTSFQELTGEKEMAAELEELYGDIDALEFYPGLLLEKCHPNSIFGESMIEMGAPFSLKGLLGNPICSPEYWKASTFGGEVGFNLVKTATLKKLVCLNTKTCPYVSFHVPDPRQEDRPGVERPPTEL
As to the kind of experiment: Inhibition of ovine COX1 using fluorometric substrate after 15 mins.

In experiment [11] the target is T2, Prostaglandin G/H synthase 2 (Homo sapiens, UniProt P35354).
T2 sequence (P35354 whole entry): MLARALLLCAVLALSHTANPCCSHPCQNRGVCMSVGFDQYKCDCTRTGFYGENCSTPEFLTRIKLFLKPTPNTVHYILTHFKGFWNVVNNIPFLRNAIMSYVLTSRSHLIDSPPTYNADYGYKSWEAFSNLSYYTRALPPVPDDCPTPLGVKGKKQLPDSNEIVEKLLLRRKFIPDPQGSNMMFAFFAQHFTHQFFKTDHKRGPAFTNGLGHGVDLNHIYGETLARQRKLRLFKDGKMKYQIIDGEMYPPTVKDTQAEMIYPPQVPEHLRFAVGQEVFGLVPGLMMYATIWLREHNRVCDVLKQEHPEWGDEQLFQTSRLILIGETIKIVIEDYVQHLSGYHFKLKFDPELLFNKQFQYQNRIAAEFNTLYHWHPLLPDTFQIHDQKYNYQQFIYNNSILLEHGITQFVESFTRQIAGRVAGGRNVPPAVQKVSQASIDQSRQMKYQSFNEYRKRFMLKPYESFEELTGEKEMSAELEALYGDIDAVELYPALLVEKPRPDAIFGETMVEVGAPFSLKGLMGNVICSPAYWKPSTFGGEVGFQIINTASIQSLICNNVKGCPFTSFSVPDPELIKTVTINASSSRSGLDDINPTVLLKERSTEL

Experiment [12] concerns MCF7. As to the kind of experiment: Cytotoxicity against human MCF7 cells assessed as cell viability after 72 hrs by CCK8 assay. It counts as functional, cell-based. To be noted: MCF7, 72 h. In a few lines: as §1
The subject of experiment [13] is A549. Description: Cytotoxicity against human A549 cells assessed as cell viability after 72 hrs by CCK8 assay. It counts as functional, cell-based. To be noted: A549, 72 h. A digest of the protocol: as §1
Experiment [14] in a line: Cytotoxicity against human SGC7901 cells assessed as cell viability after 72 hrs by CCK8 assay. To be noted: SGC-7901, 72 h. Format: functional, cell-based. A digest of the protocol:
as §1

A word on the IC50: it is the concentration needed to halve the response being measured.

The structures appear in SMILES notation. Where only a bound is given, the exact number is not on record here.

Regarding `C/C=C(\C)C(=O)O[C@@H]1[C@@H](C)[C@@]2(O)[C@@H](C=C(CO)C[C@]3(O)C(=O)C(C)=C[C@@H]23)[C@@H]2C(C)(C)[C@]12OC(=O)C(C)CC` (stereo partly drawn), the IC50 in experiment [1] was found to be 2.2 µM; in experiment [2], 1 µM; in experiment [3], 2.6 µM; in [4] it was 10 µM; in [5] it was 5 µM; in experiment [6], 10 µM. Moreover, the IC50 in [7] is 1.2 µM; in experiment [8], 157 µM; in experiment [9] it was greater than 500 µM; in [10] it was greater than 50 µM; in [11], greater than 50 µM.
Take `C/C=C(\C)C(=O)O[C@@H]1[C@@H](C)[C@@]2(O)[C@@H](C=C(CO)C[C@]3(O)C(=O)C(C)=C[C@@H]23)[C@@H]2C(C)(C)[C@]12OC(=O)C(C)C`: the IC50 in [1] was 4.4 µM; in [2], 1.1 µM; in experiment [3], 5.5 µM; in [12] it was greater than 50 µM; in experiment [4] it was 9.2 µM; in [5], 1.1 µM. The IC50 in [13] is 32 µM; in [14] it was 43 µM; in [6], 10 µM; in experiment [7], 1.2 µM; in experiment [8], 171 µM; in [9], greater than 500 µM. Moreover, the IC50 in [10] and in experiment [11] was greater than 50 µM throughout.
For the molecule `CC(=O)O[C@@H]1[C@@H](C)[C@@]2(O)[C@@H](C=C(CO)C[C@]3(O)C(=O)C(C)=C[C@@H]23)[C@@H]2C(C)(C)[C@]12OC(=O)C(C)C`, the IC50 turned out to be 4 µM in [1]; 2.4 µM in experiment [2]; 6.8 µM in experiment [3]; 13 µM in experiment [12]; 3.9 µM in experiment [4]; 7.2 µM in [5]. For the same molecule, the IC50 in [13] is 5.8 µM; in experiment [14], 13 µM; in experiment [6] it was 10 µM; in [7] it was 12 µM; in [8], 292 µM; in experiment [9] it was greater than 500 µM. Moreover, the half-maximal inhibitory concentration (IC50) in [10] and in experiment [11] was greater than 50 µM in each case.
As for `CCC(C)C(=O)O[C@@]12[C@H](OC(=O)c3ccccc3)[C@@H](C)[C@@]3(O)[C@@H](C=C(CO)C[C@]4(O)C(=O)C(C)=C[C@@H]34)[C@@H]1C2(C)C` (stereo partly drawn), the IC50 in [1] was 15 µM; in experiment [2], 12 µM; in experiment [3], 17 µM; in experiment [12], 20 µM; in [4], 4.6 µM; in experiment [5], 4.3 µM. The IC50 is 6.9 µM in experiment [13]; 10 µM in experiment [14]; 3.3 µM in [6]; 6.8 µM in experiment [7]; 420 µM in experiment [8]; greater than 500 µM in experiment [9]. Moreover, the IC50 in experiment [10] worked out at 0.14 µM; in experiment [11], 8.5 µM.
For `C/C=C(\C)C(=O)O[C@@H]1[C@@H](C)[C@@]2(O)[C@@H](C(=O)C(CO)=C[C@]3(O)C(=O)C(C)=C[C@@H]23)[C@@H]2C(C)(C)[C@]12OC(=O)C(C)CC` (stereo partly drawn), the IC50 in [1] turned out to be 17 µM; in experiment [2] it was 4.8 µM; in [3] it was 21 µM; in [12], 20 µM; in experiment [4] it was 5 µM; in experiment [5] it was 10 µM. Also, the IC50 in experiment [13] was 19 µM; in experiment [14], 23 µM; in experiment [6] it was 10 µM; in experiment [7], 10 µM; in experiment [8] it was 455 µM; in experiment [9], greater than 500 µM. Moreover, the IC50 in experiment [10] and in experiment [11] was greater than 50 µM in each case.
On to `CCC(C)C(=O)O[C@@]12[C@H](O)[C@@H](C)[C@]3(O)[C@@H]4C=C(C)C(=O)[C@@H]4CC(CO)=C[C@H]3[C@@H]1C2(C)C` (stereo partly drawn), for which the IC50 is 8 µM in [1]; 9.9 µM in experiment [2]; 18 µM in experiment [3]; 24 µM in experiment [12]; 10 µM in [4]; 10 µM in experiment [5]. Besides, the half-maximal inhibitory concentration (IC50) in [13] was 4.5 µM; in experiment [14], 5.4 µM; in [6], 3.3 µM; in [7], 9.8 µM; in experiment [8], 191 µM; in experiment [9] it was greater than 500 µM. For the same molecule, the IC50 in [10] and in experiment [11] was greater than 50 µM each time.
As for `CCC(C)C(=O)O[C@@]12[C@H](OC(C)=O)[C@@H](C)[C@@]3(O)[C@@H](C(=O)C(CO)=C[C@]4(O)C(=O)C(C)=C[C@@H]34)[C@@H]1C2(C)C` (stereo partly drawn), the IC50 in experiment [1] is 7.2 µM; in experiment [2], 10 µM; in experiment [3] it was 14 µM; in experiment [12], greater than 50 µM; in [4], 10 µM; in experiment [5], 11 µM. Moreover, the IC50 in experiment [13] is greater than 50 µM; in [14], greater than 50 µM; in experiment [6], 10 µM; in [7] it was 9.9 µM; in experiment [8] it was 147 µM; in [9] it was 352 µM. The half-maximal inhibitory concentration (IC50) in experiment [10] and in [11] was greater than 50 µM throughout.
Regarding `CC(=O)O[C@H]1C(=O)[C@@]2(C)[C@H]([C@H](OC(=O)c3ccccc3)[C@]3(O)C[C@H](OC(=O)[C@H](O)[C@@H](NC(=O)c4ccccc4)c4ccccc4)C(C)=C1C3(C)C)[C@]1(OC(C)=O)CO[C@@H]1C[C@@H]2O` [PACLITAXEL], the IC50 in experiment [1] turned out to be 0.0052 µM; in [2], 0.0022 µM; in experiment [3], 0.0025 µM; in experiment [12], 0.0062 µM; in [5] it was 0.0034 µM; in [14] it was 0.0051 µM. The concentration for half-maximal inhibition (IC50) in experiment [6] was found to be 0.0077 µM; in experiment [7], 0.0018 µM.

These data come from ChEMBL document CHEMBL3400051, “Five new phorbol esters with cytotoxic and selective anti-inflammatory activities from Croton tiglium” (Bioorg Med Chem Lett, 2015).
